Sampled rows, rich in hits. Any-hit rate of the full collection: about 1.9%.
PLC-beta3 inh – PLC-beta3 (human) inhibition, primary screen; 370,000 compounds, 0.18% hits; Purified PLC-beta3, fluorogenic substrate, fluorescence; inhibition, % at 12.2 µM; AID 720704; Q01970; in the data active = inhibition above about 11%;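 also: 0% = median of compound wells on plate and 100% = full blocker control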
procasp7 counter – counter-screen for procaspase-3 activators: activators of human procaspase-7. P55210. activation, % at 8.5 µM. recombinant procaspase-7, Ac-DEVD-pNA absorbance 405 nm; D23A/D198A/D206A triple mutant, cannot self-cleave; scale: DMSO 0, 5 µM enzyme 100. AID 463210. 330,000 compounds, 0.093% hits;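 active = percent activation above the screen-wide mean plus 3 SD, cut at about 25% in these data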
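buffer or medium = Zinc-free HEPES/NaCl buffer, pH 7.4 | material = Procaspase-7 triple mutant (PC-7 D3A) | input = 2 µM procaspase-7 mutant as dispensed | signal = Epi-absorbance of released pNA at 405 nm, two timepoints | timing = 1 h preincubation, 2 h reaction | replicates = singlicate compound testing | evaluation = % activation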
Arr AP2 block – inhibitors of human beta-arrestin and AP2 interaction; FITC-arrestin peptide / GST-AP2 beads, flow cytometry; AP2 beta2 appendage carries R879A mutation; inhibition, % at 10 µM; 340,000 compounds, 0.31% hits; AID 504490;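 active = inhibition above a set limit, near 3 SD of compounds lacking own fluorescence, cut at about 54% in these data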;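 also: plate controls were DMSO wells for no effect and 5 µM unlabelled arrestin peptide for full effect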
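System: GST-AP2 R879A glutathione beads | Also added: FITC-arrestin peptide, 50 nM | Times: 12 min plus 1 h, RT | Signal: Bead flow cytometry, FITC channel | Buffer or medium: PBS with 0.05% Tween 20 and 0.1% BSA | Read-out basis: Percent drop in bead-associated FITC signal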
HGIII-sPLA2 inh – Inhibits HGIII-sPLA2 liposome hydrolysis, primary screen | Q9NZ20 | QFRET BODIPY PC-A2 liposome hydrolysis, fluorescence | 370,000 compounds, 0.56% hits | AID 743126 | inhibition, % at 12.2 µM;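 active = inhibition above mean plus 3 SD of compounds lying within the high and low control bounds, cut at about 19% in these data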;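 also: 0% = median of test compound wells and 100% = no enzyme DMSO wells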
proCasp3 act – procaspase-3 (human) activation | AID 463141 | 330,000 compounds, 0.11% hits | activation, % at 8.5 µM | recombinant procaspase-3 D3A, Ac-DEVD-pNA absorbance 405 nm | P42574;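 active = activation above the mean of all tested compounds plus 3 SD, cut at about 21% in these data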;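 also: 0% = DMSO alone and 100% = DMSO wells spiked with extra 5 µM PC-3 D3A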
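Assay system – Procaspase-3 D3A mutant · Benchmarks – DMSO low control, extra-enzyme high control · Technique – 405 nm absorbance of p-nitroaniline, reads at 0 and 120 min · Doses – 8.5 µM nominal · Measure – % activation between DMSO and enzyme-spiked controls · Also added – Ac-DEVD-pNA chromogenic peptide substrate · Schedule – 1 h compound preincubation, 2 h substrate hydrolysis at 25 °C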
PLC-gamma1 inh – inhibitors of human phospholipase C gamma1; inhibition, % at 12.2 µM; 370,000 compounds, 0.84% hits; purified PLC-gamma1, fluorogenic substrate, fluorescence; in the data active = inhibition above about 9.5%
sPLA2 confirm – human GIII-sPLA2 inhibition, confirmation | shares compounds with HGIII-sPLA2 inh | recombinant hGIII-sPLA2, BODIPY PC-A2 QFRET fluorescence | inhibition, % at 12.2 µM | 2,000 compounds, 34% hits | AID 743280;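 active = mean inhibition across triplicates above the hit cutoff set in the earlier primary screen, cut at about 19% in these data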;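 also: 0% = enzyme with DMSO and 100% = DMSO wells lacking enzyme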
535nm interf – 535nm fluorescence interference, HGIII-sPLA2 counter-screen; shares compounds with HGIII-sPLA2 inh; BODIPY FL product fluorescence interference, QFRET; inhibition, % at 12.2 µM; 2,000 compounds, 8.5% hits; AID 743282;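 active = average inhibition above the solvent-only control mean plus 3 SD, cut at about 6% in these data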;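 also: 0% = DMSO with substrate plus product and 100% = DMSO with substrate alone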
BODIPY interf DR – 535nm optical interference dose response, HGIII-sPLA2 counter-screen. shares compounds with HGIII-sPLA2 inh. BODIPY FL product fluorescence interference, cell-free. IC50, µM. 240 tested, under 10 active. AID 743455;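 active = IC50 at or below 10 µM; inactive = IC50 above 10 µM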
Numbers without * were called inactive.

Clc1cc(Cl)cc(CN2Cc3cc(Br)ccc3-n3nncc3C2)c1 was read as PLC-beta3 inh 1.1, HGIII-sPLA2 inh 6.7 and PLC-gamma1 inh 5.0.
Screening CC1OC(OC2CC(O)C3(CO)C4C(O)CC5(C)C(C6=CC(=O)OC6)CCC5(O)C4CCC3(O)C2)C(O)C(O)C1O (configuration not stated) returned PLC-beta3 inh -3.3, Arr AP2 block -2.5, HGIII-sPLA2 inh 27.7*, PLC-gamma1 inh 9.0, sPLA2 confirm 3.9 and 535nm interf -5.6.
Screening COc1ccc(CC2NCC(O)C2OC(C)=O)cc1 (configuration not stated) returned PLC-beta3 inh 9.0, Arr AP2 block 3.5, HGIII-sPLA2 inh 2.3 and PLC-gamma1 inh 4.5.
Screening CC(=NCCc1ccccc1)c1c(O)n(C)c(=O)n(C)c1=O returned PLC-beta3 inh 5.1, procasp7 counter -7.1, Arr AP2 block 11.6, HGIII-sPLA2 inh 1.0, proCasp3 act -1.3 and PLC-gamma1 inh 5.6.
Screening O=C1CN=C(c2ccc[nH]2)c2cc(Cl)ccc2N1 returned PLC-beta3 inh -9.8, procasp7 counter -7.0, Arr AP2 block 5.2, HGIII-sPLA2 inh 2.9, proCasp3 act -11.1 and PLC-gamma1 inh -3.9.
For O=[N+]([O-])c1ccc(N2CCNCC2)cc1N1CCCCCC1 the results were PLC-beta3 inh 7.8, procasp7 counter -3.0, Arr AP2 block -5.4, HGIII-sPLA2 inh 35.7*, proCasp3 act -1.4, PLC-gamma1 inh 8.3, sPLA2 confirm 16.6 and 535nm interf -12.3.
`Cc1cc(-c2cc(C)c(N)c(C)c2)cc(C)c1N` gave PLC-beta3 inh 8.0, Arr AP2 block 13.0, HGIII-sPLA2 inh 21.9*, PLC-gamma1 inh -0.6, sPLA2 confirm 21.6* and 535nm interf 0.9.
Cc1cc2c(cc1C)NP(=S)(c1ccccc1)N2 was read as PLC-beta3 inh -28.0, Arr AP2 block 6.2, HGIII-sPLA2 inh -5.6 and PLC-gamma1 inh -24.6.
Screening CCCCc1ccc2[nH]cc(CCN)c2c1 returned PLC-beta3 inh 1.7, procasp7 counter 7.8, Arr AP2 block -0.6, HGIII-sPLA2 inh 30.0*, proCasp3 act 9.4, PLC-gamma1 inh 3.3, sPLA2 confirm 7.7 and 535nm interf -14.4.
For CCOC(=O)c1c(/N=C/c2c(O)n(-c3cccc(C)c3)c(=O)[nH]c2=O)sc2c1CCCC2 the results were PLC-beta3 inh -9.2, procasp7 counter -7.3, Arr AP2 block -15.1, HGIII-sPLA2 inh 20.4*, proCasp3 act -4.6, PLC-gamma1 inh -4.4, sPLA2 confirm 12.9 and 535nm interf -3.5.
For CC(C)Oc1ccc(C2(C#N)CC[N+](C)(C)CC2)cc1 the results were PLC-beta3 inh 6.2, procasp7 counter -4.8, Arr AP2 block -1.4, HGIII-sPLA2 inh 22.0*, proCasp3 act 4.5, PLC-gamma1 inh 2.1, sPLA2 confirm -2.4 and 535nm interf -4.3.
C[n+]1c(-c2ccccc2)sc2ccccc21 was read as PLC-beta3 inh -3.5, procasp7 counter -10.7, Arr AP2 block 30.3, HGIII-sPLA2 inh -9.0, proCasp3 act -23.4 and PLC-gamma1 inh 1.0.
Screening CN(C)c1ccc(/C=C/C=C/c2sc3ccccc3[n+]2C)cc1 returned PLC-beta3 inh -17.2, procasp7 counter -3.7, Arr AP2 block -9.4, HGIII-sPLA2 inh 20.7*, proCasp3 act 4.6, PLC-gamma1 inh -7.7, sPLA2 confirm 40.7*, 535nm interf -14.6 and BODIPY interf DR >122.
Screening CN=C1CN=C(c2ccc[nH]2)c2cc(Cl)ccc2N1 returned PLC-beta3 inh -13.1, HGIII-sPLA2 inh 19.4*, PLC-gamma1 inh -1.3, sPLA2 confirm 7.6 and 535nm interf 1.2.
CC[C@H](C(N)=O)N1CCCC1=O was read as PLC-beta3 inh 4.3, HGIII-sPLA2 inh -0.7 and PLC-gamma1 inh 1.4.
For CN(C)c1ccc(/C=C/c2cc[n+](C)c3ccccc23)cc1 the results were PLC-beta3 inh 0.7, Arr AP2 block -17.4, HGIII-sPLA2 inh 26.1*, PLC-gamma1 inh 3.1, sPLA2 confirm 33.4*, 535nm interf -14.1 and BODIPY interf DR >122.
Screening CCOC(=O)c1sc(/N=C/c2c(O)n(-c3ccccc3)c(=O)[nH]c2=O)c(C#N)c1C returned PLC-beta3 inh -17.5, procasp7 counter -19.6, Arr AP2 block 13.0, HGIII-sPLA2 inh -9.8, proCasp3 act -16.9 and PLC-gamma1 inh -11.6.
For S=P(c1ccccc1)(c1ccccc1)c1cnc2ccccn12 the results were PLC-beta3 inh 0.5, HGIII-sPLA2 inh 3.0 and PLC-gamma1 inh 5.0.
`CC(=Nc1ccccc1N)c1c(O)n(C)c(=O)n(C)c1=O` gave PLC-beta3 inh -16.4, procasp7 counter 7.8, Arr AP2 block 6.5, HGIII-sPLA2 inh 20.2*, proCasp3 act 6.0, PLC-gamma1 inh -4.3, sPLA2 confirm 6.3 and 535nm interf -6.0.
COc1cc(/C=C/C(=O)c2c(O)n(CCc3ccccc3)c(=O)[nH]c2=O)ccc1O was read as PLC-beta3 inh -11.4, procasp7 counter -12.3, Arr AP2 block 3.1, HGIII-sPLA2 inh -5.8, proCasp3 act -6.8 and PLC-gamma1 inh -6.4.
